ChEMBL document CHEMBL4680371, “Design and Structure-Activity Relationship of a Potent Furin Inhibitor Derived from Influenza Hemagglutinin” (ACS Med Chem Lett, 2021)
Where a SMILES comes first, the peptide text is derived from it. Bridges are numbered along the chain shown (N, C = ends).

biological target: Furin (Homo sapiens, UniProt P09958); test: Inhibition of recombinant soluble human furin using pyroGlu-Arg-Thr-Lys-Arg-methyl-coumaryl-7-amide as substrate measured after 1 hr
Summary of the method: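 Soluble human recombinant furin was tested in a competitive kinetic assay. Ki is reported as the mean ± SD of at least two independent experiments.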

Furin, sequence (P09958 whole entry): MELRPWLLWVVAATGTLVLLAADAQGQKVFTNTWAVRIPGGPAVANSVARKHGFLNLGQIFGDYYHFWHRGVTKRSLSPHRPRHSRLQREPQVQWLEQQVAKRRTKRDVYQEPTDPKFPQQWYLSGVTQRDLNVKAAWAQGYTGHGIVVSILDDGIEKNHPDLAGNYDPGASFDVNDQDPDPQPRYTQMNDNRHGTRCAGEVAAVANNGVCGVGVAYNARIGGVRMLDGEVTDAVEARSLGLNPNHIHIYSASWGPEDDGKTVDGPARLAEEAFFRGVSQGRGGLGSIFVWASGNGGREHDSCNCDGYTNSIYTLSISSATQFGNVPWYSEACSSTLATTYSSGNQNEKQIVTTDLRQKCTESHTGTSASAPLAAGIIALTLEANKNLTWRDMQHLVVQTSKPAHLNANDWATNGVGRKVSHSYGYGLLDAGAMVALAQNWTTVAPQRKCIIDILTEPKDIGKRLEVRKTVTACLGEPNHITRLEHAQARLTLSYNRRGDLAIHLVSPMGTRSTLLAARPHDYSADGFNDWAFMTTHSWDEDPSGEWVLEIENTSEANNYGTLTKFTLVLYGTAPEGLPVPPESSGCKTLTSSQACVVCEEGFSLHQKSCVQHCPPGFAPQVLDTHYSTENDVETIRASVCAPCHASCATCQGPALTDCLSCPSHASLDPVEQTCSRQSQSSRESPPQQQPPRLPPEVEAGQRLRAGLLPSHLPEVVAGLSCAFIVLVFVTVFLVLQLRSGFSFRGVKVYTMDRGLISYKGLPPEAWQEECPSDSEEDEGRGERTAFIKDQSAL

| Structure (SMILES) | Ki |
| --- | --- |
| CC(=O)N[C@@H](CCC(N)=O)C(=O)N[C@@H](C)C(=O)N[C@@H](CCCNC(=N)N)C(=O)N[C@@H](CCCNC(=N)N)C(=O)N[C@@H](CCCNC(=N)N)C(=O)N[C@@H](CCCCN)C(=O)N[C@@H](CCCCN)C(=O)N[C@@H](CCCNC(=N)N)C(=O)N[C@H](C(N)=O)[C@@H](C)O | 10 nM |
| CC(=O)N[C@@H](C)C(=O)N[C@@H](C)C(=O)N[C@@H](CCCNC(=N)N)C(=O)N[C@@H](CCCNC(=N)N)C(=O)N[C@@H](CCCNC(=N)N)C(=O)N[C@@H](CCCCN)C(=O)N[C@@H](CCCCN)C(=O)N[C@@H](CCCNC(=N)N)C(=O)N[C@H](C(N)=O)[C@@H](C)O | 11 nM |
| CC(=O)N[C@@H](CCCNC(=N)N)C(=O)N[C@@H](CC(C)C)C(=O)N[C@@H](CCCNC(=N)N)C(=O)N[C@@H](CCCNC(=N)N)C(=O)N[C@@H](CCCNC(=N)N)C(=O)N[C@@H](CCCCN)C(=O)N[C@@H](CCCCN)C(=O)N[C@@H](CCCNC(=N)N)C(=O)N[C@H](C(N)=O)[C@@H](C)O | 23 nM |
| CC(=O)N[C@@H](CCCNC(=N)N)C(=O)N[C@@H](C)C(=O)N[C@@H](CCCNC(=N)N)C(=O)NC(C)(C)C(=O)N[C@@H](CCCNC(=N)N)C(=O)N[C@@H](CCCCN)C(=O)N[C@@H](CCCCN)C(=O)N[C@@H](CCCNC(=N)N)C(=O)N[C@H](C(N)=O)[C@@H](C)O | 34 nM |
| CC[C@H](C)[C@H](NC(=O)[C@H](CCCNC(=N)N)NC(=O)[C@H](C)NC(=O)CNC(C)=O)C(=O)N[C@@H](CCCNC(=N)N)C(=O)N[C@@H](CCCCN)C(=O)N[C@@H](CCCCN)C(=O)N[C@@H](CCCNC(=N)N)C(=O)N[C@H](C(N)=O)[C@@H](C)O (Ac-GARIRKKRT-NH2) | 9 nM |
| CC(=O)N[C@@H](CCCNC(=N)N)C(=O)N[C@@H](C)C(=O)N[C@@H](Cc1c[nH]cn1)C(=O)N[C@@H](CCCNC(=N)N)C(=O)N[C@@H](CCCNC(=N)N)C(=O)N[C@@H](CCCCN)C(=O)N[C@@H](CCCCN)C(=O)N[C@@H](CCCNC(=N)N)C(=O)N[C@H](C(N)=O)[C@@H](C)O | 25 nM |
| CC(=O)N[C@@H](CCCNC(=N)N)C(=O)N[C@@H](C)C(=O)N[C@@H](CCCNC(=N)N)C(=O)N[C@@H](Cc1ccc(O)cc1)C(=O)N[C@@H](CCCNC(=N)N)C(=O)N[C@@H](CCCCN)C(=O)N[C@@H](CCCCN)C(=O)N[C@@H](CCCNC(=N)N)C(=O)N[C@H](C(N)=O)[C@@H](C)O | 35 nM |
| CC(=O)N[C@@H](CCC(=O)O)C(=O)N[C@@H](C)C(=O)N[C@@H](CCCNC(=N)N)C(=O)N[C@@H](CCCNC(=N)N)C(=O)N[C@@H](CCCNC(=N)N)C(=O)N[C@@H](CCCCN)C(=O)N[C@@H](CCCCN)C(=O)N[C@@H](CCCNC(=N)N)C(=O)N[C@H](C(N)=O)[C@@H](C)O | 11 nM |
| CC[C@H](C)[C@H](NC(=O)[C@H](CCCNC(=N)N)NC(=O)[C@H](C)NC(=O)[C@H](CCC(=O)O)NC(C)=O)C(=O)N[C@@H](CCCNC(=N)N)C(=O)N[C@@H](CCCCN)C(=O)N[C@@H](CCCCN)C(=O)N[C@@H](CCCNC(=N)N)C(=O)N[C@H](C(N)=O)[C@@H](C)O (Ac-EARIRKKRT-NH2) | 12 nM |
| CC[C@H](C)[C@H](NC(=O)[C@H](CCCNC(=N)N)NC(C)=O)C(=O)N[C@@H](CCCNC(=N)N)C(=O)N[C@@H](CCCNC(=N)N)C(=O)N[C@@H](CCCNC(=N)N)C(=O)N[C@@H](CCCCN)C(=O)N[C@@H](CCCCN)C(=O)N[C@@H](CCCNC(=N)N)C(=O)N[C@H](C(N)=O)[C@@H](C)O | 20 nM |
| CC(=O)N[C@@H](CCCNC(=N)N)C(=O)N[C@@H](C)C(=O)N[C@@H](CCCCN)C(=O)N[C@@H](CCCNC(=N)N)C(=O)N[C@@H](CCCNC(=N)N)C(=O)N[C@@H](CCCCN)C(=O)N[C@@H](CCCCN)C(=O)N[C@@H](CCCNC(=N)N)C(=O)N[C@H](C(N)=O)[C@@H](C)O | 15 nM |
| CC(=O)N[C@@H](CCCNC(=N)N)C(=O)N[C@@H](C)C(=O)N1CCC[C@H]1C(=O)N[C@@H](CCCNC(=N)N)C(=O)N[C@@H](CCCNC(=N)N)C(=O)N[C@@H](CCCCN)C(=O)N[C@@H](CCCCN)C(=O)N[C@@H](CCCNC(=N)N)C(=O)N[C@H](C(N)=O)[C@@H](C)O | 21 nM |
| CC(=O)N[C@@H](CCCNC(=N)N)C(=O)N[C@@H](Cc1ccc(O)cc1)C(=O)N[C@@H](CCCNC(=N)N)C(=O)N[C@@H](CCCNC(=N)N)C(=O)N[C@@H](CCCNC(=N)N)C(=O)N[C@@H](CCCCN)C(=O)N[C@@H](CCCCN)C(=O)N[C@@H](CCCNC(=N)N)C(=O)N[C@H](C(N)=O)[C@@H](C)O | 24 nM |
| CC(=O)N[C@@H](CCCNC(=N)N)C(=O)N[C@@H](CCCNC(=N)N)C(=O)N[C@@H](CCCNC(=N)N)C(=O)N[C@@H](CCCNC(=N)N)C(=O)N[C@@H](CCCNC(=N)N)C(=O)N[C@@H](CCCCN)C(=O)N[C@@H](CCCCN)C(=O)N[C@@H](CCCNC(=N)N)C(=O)N[C@H](C(N)=O)[C@@H](C)O | 23 nM |
| CC(=O)N[C@@H](CCCCN)C(=O)N[C@@H](C)C(=O)N[C@@H](CCCNC(=N)N)C(=O)N[C@@H](CCCNC(=N)N)C(=O)N[C@@H](CCCNC(=N)N)C(=O)N[C@@H](CCCCN)C(=O)N[C@@H](CCCCN)C(=O)N[C@@H](CCCNC(=N)N)C(=O)N[C@H](C(N)=O)[C@@H](C)O | 13 nM |
| CCCC[C@H](NC(=O)[C@H](CCCNC(=N)N)NC(=O)[C@H](C)NC(=O)[C@H](CCCNC(=N)N)NC(C)=O)C(=O)N[C@@H](CCCNC(=N)N)C(=O)N[C@@H](CCCCN)C(=O)N[C@@H](CCCCN)C(=O)N[C@@H](CCCNC(=N)N)C(=O)N[C@H](C(N)=O)[C@@H](C)O | 19 nM |

| Structure (SMILES) | Ki |
| --- | --- |
| CC(=O)N1CCC[C@@H]1C(=O)N[C@@H](C)C(=O)N[C@@H](CCCNC(=N)N)C(=O)N[C@@H](CCCNC(=N)N)C(=O)N[C@@H](CCCNC(=N)N)C(=O)N[C@@H](CCCCN)C(=O)N[C@@H](CCCCN)C(=O)N[C@@H](CCCNC(=N)N)C(=O)N[C@H](C(N)=O)[C@@H](C)O | 13 nM |
| CC(=O)N[C@@H](CCCNC(=N)N)C(=O)N[C@@H](CCCCN)C(=O)N[C@@H](CCCNC(=N)N)C(=O)N[C@@H](CCCNC(=N)N)C(=O)N[C@@H](CCCNC(=N)N)C(=O)N[C@@H](CCCCN)C(=O)N[C@@H](CCCCN)C(=O)N[C@@H](CCCNC(=N)N)C(=O)N[C@H](C(N)=O)[C@@H](C)O | 16 nM |
| CSCC[C@H](NC(=O)[C@H](CCCNC(=N)N)NC(C)=O)C(=O)N[C@@H](CCCNC(=N)N)C(=O)N[C@@H](CCCNC(=N)N)C(=O)N[C@@H](CCCNC(=N)N)C(=O)N[C@@H](CCCCN)C(=O)N[C@@H](CCCCN)C(=O)N[C@@H](CCCNC(=N)N)C(=O)N[C@H](C(N)=O)[C@@H](C)O | 38 nM |
| CC(=O)N[C@@H](CCCNC(=N)N)C(=O)N[C@@H](C)C(=O)N[C@@H](CCCNC(=N)N)C(=O)N[C@@H](C)C(=O)N[C@@H](CCCNC(=N)N)C(=O)N[C@@H](CCCCN)C(=O)N[C@@H](CCCCN)C(=O)N[C@@H](CCCNC(=N)N)C(=O)N[C@H](C(N)=O)[C@@H](C)O | 11 nM |
| CC(=O)N[C@@H](CCCNC(=N)N)C(=O)N[C@@H](CCC(=O)O)C(=O)N[C@@H](CCCNC(=N)N)C(=O)N[C@@H](CCCNC(=N)N)C(=O)N[C@@H](CCCNC(=N)N)C(=O)N[C@@H](CCCCN)C(=O)N[C@@H](CCCCN)C(=O)N[C@@H](CCCNC(=N)N)C(=O)N[C@H](C(N)=O)[C@@H](C)O | 24 nM |
| CC(=O)N[C@@H](CCCNC(=N)N)C(=O)N[C@@H](C)C(=O)N[C@@H](CCCNC(=N)N)C(=O)N[C@H]1CCCCNC(=O)[C@H](CCCNC(=N)N)NC(=O)[C@H](CCCCN)NC(=O)[C@H](CCCCN)NC(=O)[C@H](CCCNC(=N)N)NC(=O)[C@H]([C@@H](C)O)NC1=O (Ac-RARKTRKKR; lactam 4-C) | 2500 nM |
| CC[C@H](C)[C@H](NC(=O)[C@H](C)NC(=O)[C@H](CCCNC(=N)N)NC(C)=O)C(=O)N[C@@H](CCCNC(=N)N)C(=O)N[C@@H](CCCNC(=N)N)C(=O)N[C@@H](CCCCN)C(=O)N[C@@H](CCCCN)C(=O)N[C@@H](CCCNC(=N)N)C(=O)N[C@H](C(N)=O)[C@@H](C)O | 26 nM |
| CC(=O)N[C@@H](CC(N)=O)C(=O)N[C@@H](C)C(=O)N[C@@H](CCCNC(=N)N)C(=O)N[C@@H](CCCNC(=N)N)C(=O)N[C@@H](CCCNC(=N)N)C(=O)N[C@@H](CCCCN)C(=O)N[C@@H](CCCCN)C(=O)N[C@@H](CCCNC(=N)N)C(=O)N[C@H](C(N)=O)[C@@H](C)O | 12 nM |
| CC[C@H](NC(=O)[C@H](CCCNC(=N)N)NC(=O)[C@H](C)NC(=O)[C@H](CO)NC(C)=O)C(=O)N[C@@H](CCCNC(=N)N)C(=O)N[C@@H](CCCCN)C(=O)N[C@@H](CCCCN)C(=O)N[C@@H](CCCNC(=N)N)C(=O)N[C@H](C(N)=O)[C@@H](C)O | 11 nM |
| CC(=O)N[C@@H](CCCNC(=N)N)C(=O)N[C@@H](C)C(=O)N[C@@H](Cc1ccc(O)cc1)C(=O)N[C@@H](CCCNC(=N)N)C(=O)N[C@@H](CCCNC(=N)N)C(=O)N[C@@H](CCCCN)C(=O)N[C@@H](CCCCN)C(=O)N[C@@H](CCCNC(=N)N)C(=O)N[C@H](C(N)=O)[C@@H](C)O | 48 nM |
| CC(=O)N[C@@H](CCCNC(=N)N)C(=O)N[C@@H](C)C(=O)N[C@@H](CC(N)=O)C(=O)N[C@@H](CCCNC(=N)N)C(=O)N[C@@H](CCCNC(=N)N)C(=O)N[C@@H](CCCCN)C(=O)N[C@@H](CCCCN)C(=O)N[C@@H](CCCNC(=N)N)C(=O)N[C@H](C(N)=O)[C@@H](C)O | 27 nM |
| CC(=O)N[C@@H](CCCNC(=N)N)C(=O)N[C@@H](C)C(=O)N[C@@H](CO)C(=O)N[C@@H](CCCNC(=N)N)C(=O)N[C@@H](CCCNC(=N)N)C(=O)N[C@@H](CCCCN)C(=O)N[C@@H](CCCCN)C(=O)N[C@@H](CCCNC(=N)N)C(=O)N[C@H](C(N)=O)[C@@H](C)O | 29 nM |
| CC(=O)N[C@@H](CCCNC(=N)N)C(=O)NCC(=O)N[C@@H](CCCNC(=N)N)C(=O)N[C@@H](CCCNC(=N)N)C(=O)N[C@@H](CCCNC(=N)N)C(=O)N[C@@H](CCCCN)C(=O)N[C@@H](CCCCN)C(=O)N[C@@H](CCCNC(=N)N)C(=O)N[C@H](C(N)=O)[C@@H](C)O | 17 nM |
| CC[C@H](C)[C@@H](NC(=O)[C@H](CCCNC(=N)N)NC(=O)[C@H](C)NC(=O)[C@H](CCCNC(=N)N)NC(C)=O)C(=O)N[C@@H](CCCNC(=N)N)C(=O)N[C@@H](CCCCN)C(=O)N[C@@H](CCCCN)C(=O)N[C@@H](CCCNC(=N)N)C(=O)N[C@H](C(N)=O)[C@@H](C)O | 240 nM |
| CC(=O)N[C@@H](CCCNC(=N)N)C(=O)N[C@@H](C)C(=O)N[C@@H](CCCNC(=N)N)C(=O)NCC(=O)N[C@@H](CCCNC(=N)N)C(=O)N[C@@H](CCCCN)C(=O)N[C@@H](CCCCN)C(=O)N[C@@H](CCCNC(=N)N)C(=O)N[C@H](C(N)=O)[C@@H](C)O | 36 nM |
